Calls of active or inactive are those of the source.
What was measured:
Mus musculus [1] = test: Antinociceptive activity in formalin-induced Swiss mouse model of hyperalgesia assessed as time spent licking the injected paw in early phase at 100 mM/kg, po pretreated for 1 hr followed by formalin injection and measured up to 5 mins (reference value: 74 +/- 7.7 secs); type: functional
Acetylcholinesterase [2] = molecular target: T1, Acetylcholinesterase (Electrophorus electricus, UniProt O42275); test: (§1) Inhibition of electric eel AChE using acetylthiocholine iodide as substrate preincubated for 10 mins followed by substrate addition by Ellman's method
T1 sequence (O42275 whole entry): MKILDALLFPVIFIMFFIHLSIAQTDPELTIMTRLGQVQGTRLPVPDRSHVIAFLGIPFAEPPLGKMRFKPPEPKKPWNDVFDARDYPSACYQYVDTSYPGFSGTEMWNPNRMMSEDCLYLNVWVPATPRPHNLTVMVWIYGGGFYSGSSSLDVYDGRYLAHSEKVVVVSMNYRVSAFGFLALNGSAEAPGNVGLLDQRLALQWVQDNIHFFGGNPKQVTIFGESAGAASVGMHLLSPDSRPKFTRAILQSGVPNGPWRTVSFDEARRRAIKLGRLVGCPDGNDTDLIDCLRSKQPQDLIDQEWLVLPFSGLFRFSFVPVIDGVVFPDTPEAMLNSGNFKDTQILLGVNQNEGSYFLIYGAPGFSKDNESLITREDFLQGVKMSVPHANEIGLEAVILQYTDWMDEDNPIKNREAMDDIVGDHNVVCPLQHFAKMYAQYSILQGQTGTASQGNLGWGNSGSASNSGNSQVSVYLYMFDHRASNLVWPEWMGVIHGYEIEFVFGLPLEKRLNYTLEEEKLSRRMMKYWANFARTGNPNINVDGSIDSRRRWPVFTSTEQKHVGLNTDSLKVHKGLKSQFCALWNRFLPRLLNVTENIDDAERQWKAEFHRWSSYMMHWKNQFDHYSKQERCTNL

[3] = molecular target: Acetylcholinesterase (Electrophorus electricus) (UniProt O42275); test: as §1
Acetylcholinesterase (Electrophorus electricus), sequence (O42275 24-633 limits assumed): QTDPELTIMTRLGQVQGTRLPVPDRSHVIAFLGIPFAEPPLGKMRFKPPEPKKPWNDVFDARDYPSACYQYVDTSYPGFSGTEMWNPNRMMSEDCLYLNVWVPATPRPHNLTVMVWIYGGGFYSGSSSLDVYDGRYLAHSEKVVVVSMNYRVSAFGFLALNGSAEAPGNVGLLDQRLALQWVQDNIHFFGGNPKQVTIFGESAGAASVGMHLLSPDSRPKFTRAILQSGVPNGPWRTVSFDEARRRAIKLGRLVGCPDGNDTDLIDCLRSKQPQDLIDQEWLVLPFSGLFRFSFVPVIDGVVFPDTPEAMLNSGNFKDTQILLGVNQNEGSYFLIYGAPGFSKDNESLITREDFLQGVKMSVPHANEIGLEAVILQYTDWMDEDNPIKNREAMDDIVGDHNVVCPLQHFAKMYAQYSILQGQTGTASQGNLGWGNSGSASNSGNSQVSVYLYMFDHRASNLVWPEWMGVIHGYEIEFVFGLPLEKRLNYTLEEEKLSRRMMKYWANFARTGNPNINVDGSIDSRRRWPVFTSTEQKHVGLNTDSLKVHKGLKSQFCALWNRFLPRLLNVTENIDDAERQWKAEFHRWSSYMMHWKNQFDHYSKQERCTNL

HepG2 [4] = test: cells; type: ADME, cell-based; settings: Homo sapiens, HepG2, 6 h
[5] = molecular target: Acetylcholinesterase (Electrophorus electricus) (UniProt O42275); test: Inhibition of electric eel AChE at 100 uM using acetylthiocholine iodide as substrate preincubated for 10 mins followed by substrate addition by Ellman's method relative to control
SH-SY5Y [6] = test: cells; type: ADME, cell-based; settings: Homo sapiens, 24 h
HepG2 [7] = test: Genotoxicity in human HepG2 cells assessed as induction of DNA damage by measuring comet tail moment at 20 to 40 uM by alkaline comet assay; type: toxicity, cell-based; settings: hepg2, 40 µM
Procedure, shortened: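 HepG2 cells were exposed 6 h to 20 or 40 µM, then trypsinised; viability was checked by trypan blue. Cells were embedded in low-melting agarose and lysed at 4 °C, pH 10, for 24 h. DNA was unwound 20 min in pH 13 buffer, then electrophoresed 25 V/300 mA for 25 min, neutralised and stained with SYBR Green. Tail moment was scored on 50 nuclei per slide in triplicate slides; 3 independent experiments. Doxorubicin and UV light served as positive controls.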

Mus musculus [8] = test: Antinociceptive activity in carrageenan-induced Swiss mouse model of mechanical hyperalgesia assessed as mechanical hyperalgesic index pretreated orally for 1 hr followed by carrageenan challenge by Von Frey filament assay; type: functional
Procedure, shortened: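 Swiss mice were placed in wire-screen acrylic boxes 60 min before testing. Vehicle, compound or indomethacin was given orally 1 h before intraplantar carrageenan. Mechanical threshold was found by the von Frey up-and-down method, with at least 6 trials at 10 s intervals, raising filament mass until paw withdrawal. Results are given as threshold in grams; n=8.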

SH-SY5Y [9] = test: Neuroprotection in human SH-SY5Y cells assessed as inhibition of amyloid beta (1 to 42) oligomer-induced neuronal death at 10 uM after 24 hrs by propidium iodide staining based fluorescence microscopic method; type: functional, cell-based
Procedure, shortened: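 After plating at 5×10^3 cells/well and growing 24 h, SH-SY5Y cells were co-exposed to compound and Aβ1-42 oligomers (10 µM) for 24 h at 37 °C. Cells were stained with propidium iodide in PBS for 10 min. Dead cells were counted by fluorescence microscopy in four fields of 50–100 cells and expressed as PI-positive/total × 100. Three independent experiments.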

Mus musculus [10] = test: (§2) Anti-inflammatory activity in C57Bl/6 mouse model of amyloid beta (1 to 42) oligomer-induced neuroinflammation assessed as inhibition of neurodegeneration in CA1 region of ipsilateral hippocampus at 100 mg/kg, ip pretreated for 1.5 hrs followed by amyloid beta (1 to 42) oligomer addition and measured after 7 days by Fluoro-Jade C staining based fluorescence microscopic assay; type: functional, organism-based
Procedure, shortened: (§3)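 C57Bl/6 male mice were dosed i.p. at 100 mg/kg 1.5 h before stereotactic right intrahippocampal Aβ1-42 oligomer injection (400 pmol/0.5 µL), with PBS as control. After 7 days, hippocampal sections were stained with Fluoro-Jade C (0.0001%) after NaOH/ethanol and permanganate steps. Five CA1 images per hippocampus were imaged under fluorescence and pixel intensity quantified, n=10.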

[11] = Cytotoxicity against human HepG2 cells assessed as cell viability at 20 to 40 uM after 6 hrs by trypan blue exclusion assay relative to control; type: cell-based; settings: read-out: Activity
Mus musculus [12] = test: Inhibition of serum COX2 level in Swiss mouse model of carragenan-induced paw edema at 100 mM/kg, po pretreated for 1 hr followed by carrageenan treatment measured after 3 hrs by ELISA; type: functional
Procedure, shortened: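 Swiss mice (n=8) received compound (100 mM/kg) or vehicle orally 1 h before intraplantar carrageenan; indomethacin was the positive control. Three hours later, blood was drawn from the heart under chloral hydrate anaesthesia and serum was collected. COX-1 and COX-2 protein was measured by sandwich ELISA read at 450 nm and expressed as percent COX level.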

Mus musculus [13] = test: as §2, with “Toxicity” for “Anti-inflammatory activity”, “induction” for “inhibition”, “contralateral” for “ipsilateral”; type: organism-based; settings: in vivo, 168 h; procedure, shortened: as §3
Mus musculus [14] = test: Antinociceptive activity in formalin-induced Swiss mouse model of hyperalgesia assessed as time spent licking the injected paw in last phase at […], po pretreated for 1 hr followed by formalin injection and measured at 20 to 30 mins (reference value: 135.8 +/- 10.7 secs); type: functional
Mus musculus [15] = test: Anti-inflammatory activity in po dosed Swiss mouse assessed as reduction in carrageenan-induced paw edema pretreated for 1 hr followed by carrageenan injection and measured after 1 to 5 hrs by plethysmometric method; type: functional; settings: read-out: ID50 (the source's name)
Procedure, shortened: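 Male Swiss mice (22–28 g) were fasted overnight and dosed orally with vehicle (2% DMSO in sterile saline), compound or indomethacin 1 h before intraplantar carrageenan. Groups (n=10) were matched on basal paw volume. Right hind paw volume was read by plethysmometer at 1, 3 and 5 h and expressed as change from basal.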

Cholinesterase = Cholinesterase (Equus caballus, UniProt P81908); test: (§4) Inhibition of […] preincubated for 10 mins followed by substrate addition by Ellman's method
Cholinesterase, sequence (P81908 whole entry): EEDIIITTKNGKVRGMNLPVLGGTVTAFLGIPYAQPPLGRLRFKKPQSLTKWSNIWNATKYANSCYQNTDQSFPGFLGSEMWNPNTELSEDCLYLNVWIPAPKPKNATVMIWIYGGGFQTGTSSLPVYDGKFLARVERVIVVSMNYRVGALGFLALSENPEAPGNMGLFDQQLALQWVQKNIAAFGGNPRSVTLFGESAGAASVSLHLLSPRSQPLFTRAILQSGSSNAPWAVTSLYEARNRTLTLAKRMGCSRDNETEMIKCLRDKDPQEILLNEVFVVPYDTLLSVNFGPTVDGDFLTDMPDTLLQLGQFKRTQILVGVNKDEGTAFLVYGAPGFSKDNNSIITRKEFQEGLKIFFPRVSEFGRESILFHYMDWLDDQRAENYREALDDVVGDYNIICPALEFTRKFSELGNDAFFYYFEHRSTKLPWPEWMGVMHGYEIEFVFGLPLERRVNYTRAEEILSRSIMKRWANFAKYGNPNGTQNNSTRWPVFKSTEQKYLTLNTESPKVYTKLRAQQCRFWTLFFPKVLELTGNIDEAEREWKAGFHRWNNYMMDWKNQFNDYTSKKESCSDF

[16] = molecular target: Cholinesterase (Equus caballus) (UniProt P81908); test: as §4
Cholinesterase (Equus caballus), sequence (P81908 whole entry): as above

Acetylcholinesterase [17] = molecular target: T1, Acetylcholinesterase; test: Non-competitive inhibition of electric eel AChE using acetylthiocholine iodide as substrate preincubated for 10 mins followed by substrate addition by Ellman's method
Procedure, shortened: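 Substrate-competition kinetics with E. electricus AChE by Ellman's method: 10 min enzyme–DTNB–compound preincubation in 0.1 M phosphate, pH 7.4, then acetylthiocholine; A412 was read every 12 s for 5 min at rt. Three independent data sets, each in triplicate, were averaged and fitted to a simple noncompetitive model. That model was compared with mixed linear inhibition by AICc probability ratio.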

[18] = Selectivity ratio of compound effect for inhibition of human COX2 to compound effect for inhibition of ovine COX1
Procedure, shortened: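 COX-1 or COX-2 with heme was preincubated 120 min with compound (10 µM) in assay buffer. Arachidonic acid and a chemiluminescent substrate were then added at room temperature and peroxidative activity was read for 5 s; ibuprofen was the reference. Selectivity index was taken as the ratio of maximum COX-2 inhibition to COX-1 inhibition. Two independent experiments.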

[19] = Selectivity ratio of IC50 for equine serum BuChE to IC50 for electric eel AChE
Procedure, shortened: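 Ellman kinetic assay with Electrophorus electricus AChE (acetylthiocholine) and equine serum BuChE (butyrylthiocholine iodide), […]. Enzyme was preincubated 10 min with DTNB and compound in 0.1 M sodium phosphate, pH 7.4 (final DMSO <0.2%), before substrate was added. A412 was read every 12 s for 5 min at rt to give maximum velocity. IC50 is the geometric mean of 2–3 curves, each 6 concentrations in triplicate. Selectivity is IC50 BuChE/IC50 AChE.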

O=C(N/N=C/c1ccc(F)cc1)c1ccc(CN2CCCC(O)C2)cc1 (stereo not given)
Time (Mus musculus [1]): 18.86 s
IC50 (Acetylcholinesterase [2]): 8.65 µM
inhibition [3]: Dose-dependent effect
IC50 (HepG2 [4]): > 80 µM
inhibition [5]: > 60%
IC50 (SH-SY5Y [6]): > 80 µM
Activity (HepG2 [7]): Non-Toxic
Activity_index (Mus musculus [8]): 178.9
inhibition (SH-SY5Y [9]): Active
inhibition (Mus musculus [10]): inactive
viability at 6 h, 40 µM [11]: > 90%
inhibition (INH) (Mus musculus [12]): 25%
Activity (Mus musculus [13]): Toxic
Time (Mus musculus [14]): 24.17 s
ED50 (Mus musculus [15]): 4.66 µmol/kg
IC50 (Cholinesterase): 39 µM
inhibition [16]: Dose-dependent effect
Ki (Acetylcholinesterase [17]): 13.4 µM
Selectivity ratio [18]: 0.83
Ratio IC50 [19]: 4.5

O=C(N/N=C/c1ccc(Cl)cc1)c1ccc(CN2CCCC(O)C2)cc1 (stereo not given)
Time (Mus musculus [1]): 14 s
IC50 (Acetylcholinesterase [2]): 25.4 µM
inhibition [3]: Dose-dependent effect
IC50 (HepG2 [4]): > 80 µM
inhibition [5]: > 60%
IC50 (SH-SY5Y [6]): > 80 µM
Activity (HepG2 [7]): Non-Toxic
Activity_index (Mus musculus [8]): 168.3
inhibition (SH-SY5Y [9]): Active
inhibition (Mus musculus [10]): Active
viability at 6 h, 40 µM [11]: > 90%
inhibition (INH) (Mus musculus [12]): 42%
Activity (Mus musculus [13]): Non-Toxic
Time (Mus musculus [14]): 62.88 s
ED50 (Mus musculus [15]): 8.76 µmol/kg
IC50 (Cholinesterase): 48.2 µM
inhibition [16]: Dose-dependent effect
Ki (Acetylcholinesterase [17]): 7.76 µM
Selectivity ratio [18]: 1.27
Ratio IC50 [19]: 1.9
